Measurements published in ChEMBL document CHEMBL4689842, “EUbOPEN Chemogenomics Library wave 1” (2021).

Tested on: HEK-293T
Assay: Multiplex assay against HEK293T;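 on Population Tubulin-Different-Phenotype (%): share of the cells with healthy nuclei that show this phenotype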
Assay type: toxicity, cell-based
Details: human
How it was run: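 Compound was added to live cells that had been stained at seeding with Hoechst33342, BioTracker Green Microtubule Cytoskeleton Dye, MitoTracker Red and Annexin V Alexa Fluor 680, and imaging followed on a CQ1 microscope at 37°C and 5% CO2. CellPathfinder machine-learning gating divided cells into Hoechst high-intensity objects or normal cells, normal cells into healthy, pyknosed or fragmented nuclei, and pyknosed cells into mitotic or apoptotic. Tubulin, mitochondrial-mass and membrane-permeability phenotypes are per cents of healthy-nucleus cells.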

[1] = 12 h, 1 µM, compound concentration 1 uM, replicate 1
[2] = 12 h, 1 µM, compound concentration 1 uM, replicate 2
[3] = 12 h, 10 µM, compound concentration 10 uM, replicate 1
[4] = 12 h, 10 µM, compound concentration 10 uM, replicate 2
[5] = 24 h, 1 µM, compound concentration 1 uM, replicate 1
[6] = 24 h, 1 µM, compound concentration 1 uM, replicate 2
[7] = 24 h, 10 µM, compound concentration 10 uM, replicate 1
[8] = 24 h, 10 µM, compound concentration 10 uM, replicate 2
[9] = 48 h, 1 µM, compound concentration 1 uM, replicate 1
[10] = 48 h, 1 µM, compound concentration 1 uM, replicate 2
[11] = 48 h, 10 µM, compound concentration 10 uM, replicate 1
[12] = 48 h, 10 µM, compound concentration 10 uM, replicate 2

For `C[C@@H](Oc1cc(-n2cnc3ccc(CN4CCN(C)CC4)cc32)sc1C(N)=O)c1ccccc1C(F)(F)F` [GSK-461364], the “Population Apoptotic (%)” value [1] was 62%, the “Population Fragmented Nuclei (%)” value [1] was 14% and the “Population Healthy Nuclei (%)” value [1] was 19%. The “Population Hoechst High Intensity Objects (%)” value [1] was 17%, the “Population Membrane Permeable-Phenotype (%)” value [1] was 5% and the “Population Mitochondria Different-Phenotype (%)” value [1] was 98%. For the same molecule, the “Population Mitotic Cells (%)” value [1] was 37%, the “Population Normal (%)” value [1] was 82% and the “Population Pyknosed Nuclei (%)” value [1] was 65%. The “Population Tubulin-Different-Phenotype (%)” value [1] was 96%, the “Total Cell Count” value [1] was 322 and the “Population Apoptotic (%)” value [2] was 27%. The “Population Fragmented Nuclei (%)” value [2] was 10%, the “Population Healthy Nuclei (%)” value [2] was 33% and the “Population Hoechst High Intensity Objects (%)” value [2] was 4%. For the same molecule, the “Population Membrane Permeable-Phenotype (%)” value [2] was 20%, the “Population Mitochondria Different-Phenotype (%)” value [2] was 60% and the “Population Mitotic Cells (%)” value [2] was 72%. For the same molecule, the “Population Normal (%)” value [2] was 95%, the “Population Pyknosed Nuclei (%)” value [2] was 56% and the “Population Tubulin-Different-Phenotype (%)” value [2] was 71%. For the same molecule, the “Total Cell Count” value [2] was 142, the “Population Apoptotic (%)” value [3] was 80% and the “Population Fragmented Nuclei (%)” value [3] was 16%. For the same molecule, the “Population Healthy Nuclei (%)” value [3] was 11%, the “Population Hoechst High Intensity Objects (%)” value [3] was 22% and the “Population Membrane Permeable-Phenotype (%)” value [3] was 7%. For the same molecule, the “Population Mitochondria Different-Phenotype (%)” value [3] was 100%, the “Population Mitotic Cells (%)” value [3] was 19% and the “Population Normal (%)” value [3] was 77%. For the same molecule, the “Population Pyknosed Nuclei (%)” value [3] was 71%, the “Population Tubulin-Different-Phenotype (%)” value [3] was 74% and the “Total Cell Count” value [3] was 294. For the same molecule, the “Population Apoptotic (%)” value [4] was 66%, the “Population Fragmented Nuclei (%)” value [4] was 11% and the “Population Healthy Nuclei (%)” value [4] was 14%. The “Population Hoechst High Intensity Objects (%)” value [4] was 10%, the “Population Membrane Permeable-Phenotype (%)” value [4] was 12% and the “Population Mitochondria Different-Phenotype (%)” value [4] was 75%. For the same molecule, the “Population Mitotic Cells (%)” value [4] was 33%, the “Population Normal (%)” value [4] was 89% and the “Population Pyknosed Nuclei (%)” value [4] was 73%. The “Population Tubulin-Different-Phenotype (%)” value [4] was 62%, the “Total Cell Count” value [4] was 187 and the “Population Apoptotic (%)” value [5] was 66%. The “Population Fragmented Nuclei (%)” value [5] was 14%, the “Population Healthy Nuclei (%)” value [5] was 22% and the “Population Hoechst High Intensity Objects (%)” value [5] was 16%. The “Population Membrane Permeable-Phenotype (%)” value [5] was 0%, the “Population Mitochondria Different-Phenotype (%)” value [5] was 98% and the “Population Mitotic Cells (%)” value [5] was 33%. The “Population Normal (%)” value [5] was 83%, the “Population Pyknosed Nuclei (%)” value [5] was 62% and the “Population Tubulin-Different-Phenotype (%)” value [5] was 96%. For the same molecule, the “Total Cell Count” value [5] was 321, the “Population Apoptotic (%)” value [6] was 38% and the “Population Fragmented Nuclei (%)” value [6] was 8%. For the same molecule, the “Population Healthy Nuclei (%)” value [6] was 43%, the “Population Hoechst High Intensity Objects (%)” value [6] was 3% and the “Population Membrane Permeable-Phenotype (%)” value [6] was 12%. The “Population Mitochondria Different-Phenotype (%)” value [6] was 54%, the “Population Mitotic Cells (%)” value [6] was 61% and the “Population Normal (%)” value [6] was 96%. For the same molecule, the “Population Pyknosed Nuclei (%)” value [6] was 47%, the “Population Tubulin-Different-Phenotype (%)” value [6] was 75% and the “Total Cell Count” value [6] was 154. For the same molecule, the “Population Apoptotic (%)” value [7] was 81%, the “Population Fragmented Nuclei (%)” value [7] was 26% and the “Population Healthy Nuclei (%)” value [7] was 10%. For the same molecule, the “Population Hoechst High Intensity Objects (%)” value [7] was 25%, the “Population Membrane Permeable-Phenotype (%)” value [7] was 4% and the “Population Mitochondria Different-Phenotype (%)” value [7] was 100%. For the same molecule, the “Population Mitotic Cells (%)” value [7] was 18%, the “Population Normal (%)” value [7] was 74% and the “Population Pyknosed Nuclei (%)” value [7] was 63%. The “Population Tubulin-Different-Phenotype (%)” value [7] was 45%, the “Total Cell Count” value [7] was 298 and the “Population Apoptotic (%)” value [8] was 86%. The “Population Fragmented Nuclei (%)” value [8] was 12%, the “Population Healthy Nuclei (%)” value [8] was 25% and the “Population Hoechst High Intensity Objects (%)” value [8] was 5%. The “Population Membrane Permeable-Phenotype (%)” value [8] was 0%, the “Population Mitochondria Different-Phenotype (%)” value [8] was 97% and the “Population Mitotic Cells (%)” value [8] was 13%. For the same molecule, the “Population Normal (%)” value [8] was 94%, the “Population Pyknosed Nuclei (%)” value [8] was 62% and the “Population Tubulin-Different-Phenotype (%)” value [8] was 63%. For the same molecule, the “Total Cell Count” value [8] was 207, the “Population Apoptotic (%)” value [9] was 66% and the “Population Fragmented Nuclei (%)” value [9] was 22%. The “Population Healthy Nuclei (%)” value [9] was 18%, the “Population Hoechst High Intensity Objects (%)” value [9] was 22% and the “Population Membrane Permeable-Phenotype (%)” value [9] was 2%. The “Population Mitochondria Different-Phenotype (%)” value [9] was 95%, the “Population Mitotic Cells (%)” value [9] was 33% and the “Population Normal (%)” value [9] was 77%. The “Population Pyknosed Nuclei (%)” value [9] was 59%, the “Population Tubulin-Different-Phenotype (%)” value [9] was 97% and the “Total Cell Count” value [9] was 325. The “Population Apoptotic (%)” value [10] was 67%, the “Population Fragmented Nuclei (%)” value [10] was 10% and the “Population Healthy Nuclei (%)” value [10] was 60%. For the same molecule, the “Population Hoechst High Intensity Objects (%)” value [10] was 2%, the “Population Membrane Permeable-Phenotype (%)” value [10] was 6% and the “Population Mitochondria Different-Phenotype (%)” value [10] was 53%. For the same molecule, the “Population Mitotic Cells (%)” value [10] was 32%, the “Population Normal (%)” value [10] was 97% and the “Population Pyknosed Nuclei (%)” value [10] was 28%. For the same molecule, the “Population Tubulin-Different-Phenotype (%)” value [10] was 76%, the “Total Cell Count” value [10] was 191 and the “Population Apoptotic (%)” value [11] was 77%. For the same molecule, the “Population Fragmented Nuclei (%)” value [11] was 27%, the “Population Healthy Nuclei (%)” value [11] was 4% and the “Population Hoechst High Intensity Objects (%)” value [11] was 26%. The “Population Membrane Permeable-Phenotype (%)” value [11] was 11%, the “Population Mitochondria Different-Phenotype (%)” value [11] was 100% and the “Population Mitotic Cells (%)” value [11] was 22%. For the same molecule, the “Population Normal (%)” value [11] was 73%, the “Population Pyknosed Nuclei (%)” value [11] was 68% and the “Population Tubulin-Different-Phenotype (%)” value [11] was 55%. The “Total Cell Count” value [11] was 287, the “Population Apoptotic (%)” value [12] was 79% and the “Population Fragmented Nuclei (%)” value [12] was 12%. For the same molecule, the “Population Healthy Nuclei (%)” value [12] was 31%, the “Population Hoechst High Intensity Objects (%)” value [12] was 10% and the “Population Membrane Permeable-Phenotype (%)” value [12] was 0%. The “Population Mitochondria Different-Phenotype (%)” value [12] was 98%, the “Population Mitotic Cells (%)” value [12] was 20% and the “Population Normal (%)” value [12] was 89%. The “Population Pyknosed Nuclei (%)” value [12] was 55%, the “Population Tubulin-Different-Phenotype (%)” value [12] was 56% and the “Total Cell Count” value [12] was 204.
